Source: ChEMBL document CHEMBL1138567, “Regioselective synthesis and antimicrobial screening of novel ketocarbazolodispiropyrrolidine derivatives” (2009)

Assays:
Assay type in all cases: functional
Conditions in all cases: read-out: IZ
Proteus vulgaris [1] = experiment: Antimicrobial activity against Proteus vulgaris at 100 ug/ml after 24 hrs by agar diffusion method
Outline: (§1)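 Agar well diffusion: petri plates (9 cm) with about 9 ml nutrient agar, seeded with the test organism. Wells cut with a cork borer and loaded with test compound at 25, 50, 75 or 100 per ml; tetracycline as control. Incubated 37 °C for 24 h; average inhibition-zone diameter around wells measured (mm).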

Proteus vulgaris [2] = experiment: Antimicrobial activity against Proteus vulgaris at 50 ug/ml after 24 hrs by agar diffusion method; outline: as §1
Staphylococcus aureus [3] = experiment: Antimicrobial activity against Staphylococcus aureus at 25 ug/ml after 24 hrs by agar diffusion method; outline: as §1
Proteus mirabilis [4] = experiment: Antimicrobial activity against Proteus mirabilis at 50 ug/ml after 24 hrs by agar diffusion method; outline: as §1
[5] = system: Salmonella enterica subsp. enterica serovar Typhi str. CT18; experiment: Antimicrobial activity against Salmonella typhi at 100 ug/ml after 24 hrs by agar diffusion method
Outline: (§2)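 Agar well diffusion: about 9 ml nutrient agar in 9 cm Petri plates, seeded with the test organism. Wells cut with a cork borer and loaded with test compound at 25–100 per ml; tetracycline as control. Plates incubated 24 h at 37 °C. Read-out is the average diameter of the inhibition zone around each well, in mm.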

Proteus mirabilis [6] = experiment: Antimicrobial activity against Proteus mirabilis at 100 ug/ml after 24 hrs by agar diffusion method; outline: as §1
Staphylococcus aureus [7] = experiment: Antimicrobial activity against Staphylococcus aureus at 100 ug/ml after 24 hrs by agar diffusion method; outline: as §1
[8] = system: Salmonella enterica subsp. enterica serovar Typhi str. CT18; experiment: Antimicrobial activity against Salmonella typhi at 75 ug/ml after 24 hrs by agar diffusion method; outline: as §2
Proteus mirabilis [9] = experiment: Antimicrobial activity against Proteus mirabilis at 75 ug/ml after 24 hrs by agar diffusion method; outline: as §1
Staphylococcus aureus [10] = experiment: Antimicrobial activity against Staphylococcus aureus at 50 ug/ml after 24 hrs by agar diffusion method; outline: as §1
[11] = system: Salmonella enterica subsp. enterica serovar Typhi str. CT18; experiment: Antimicrobial activity against Salmonella typhi at 50 ug/ml after 24 hrs by agar diffusion method; outline: as §2
[12] = system: Salmonella enterica subsp. enterica serovar Typhi str. CT18; experiment: Antimicrobial activity against Salmonella typhi at 25 ug/ml after 24 hrs by agar diffusion method; outline: as §2
Staphylococcus aureus [13] = experiment: Antimicrobial activity against Staphylococcus aureus at 75 ug/ml after 24 hrs by agar diffusion method; outline: as §1
Proteus vulgaris [14] = experiment: Antimicrobial activity against Proteus vulgaris at 75 ug/ml after 24 hrs by agar diffusion method; outline: as §1
Proteus vulgaris [15] = experiment: Antimicrobial activity against Proteus vulgaris at 25 ug/ml after 24 hrs by agar diffusion method; outline: as §1
Proteus mirabilis [16] = experiment: Antimicrobial activity against Proteus mirabilis at 25 ug/ml after 24 hrs by agar diffusion method; outline: as §1

Compound | zone of inhibition at 100 µg/mL (Proteus vulgaris [1]) | zone of inhibition at 50 µg/mL (Proteus vulgaris [2]) | zone of inhibition at 25 µg/mL (Staphylococcus aureus [3]) | zone of inhibition at 50 µg/mL (Proteus mirabilis [4]) | zone of inhibition at 100 µg/mL [5] | zone of inhibition at 100 µg/mL (Proteus mirabilis [6]) | zone of inhibition at 100 µg/mL (Staphylococcus aureus [7]) | zone of inhibition at 75 µg/mL [8] | zone of inhibition at 75 µg/mL (Proteus mirabilis [9]) | zone of inhibition at 50 µg/mL (Staphylococcus aureus [10]) | zone of inhibition at 50 µg/mL [11] | zone of inhibition at 25 µg/mL [12] | zone of inhibition at 75 µg/mL (Staphylococcus aureus [13]) | zone of inhibition at 75 µg/mL (Proteus vulgaris [14]) | zone of inhibition at 25 µg/mL (Proteus vulgaris [15]) | zone of inhibition at 25 µg/mL (Proteus mirabilis [16])
CN1C[C@@H](c2ccc(Cl)cc2)[C@@]2(CCc3c([nH]c4ccccc34)C2=O)[C@]12C(=O)c1cccc3cccc2c13 | > 40 mm | 18 mm | 14 mm | 16 mm | 31 mm | 36 mm | 34 mm | 21 mm | 24 mm | 18 mm | 16 mm | 13 mm | 22 mm | 24 mm | 19 mm | 12 mm
CN1C[C@@H](c2ccc(Br)cc2)[C@@]2(CCc3c([nH]c4ccccc34)C2=O)[C@]12C(=O)Nc1ccccc12 | 21 mm | 14 mm | 11 mm | 14 mm | 16 mm | 18 mm | 22 mm | 13 mm | 16 mm | 15 mm | 9 mm | – | 18 mm | 18 mm | 11 mm | 11 mm
CN1C[C@@H](c2ccccc2)[C@@]2(CCc3c([nH]c4ccccc34)C2=O)C12C(=O)c1ccccc1C2=O | 21 mm | 15 mm | – | 9 mm | 18 mm | 15 mm | 20 mm | 14 mm | 13 mm | 14 mm | 13 mm | 9 mm | 16 mm | 18 mm | 11 mm | –
COc1ccc([C@@H]2CN(C)C3(C(=O)c4ccccc4C3=O)[C@]23CCc2c([nH]c4ccccc24)C3=O)cc1 | 21 mm | 15 mm | 9 mm | 15 mm | 21 mm | 20 mm | 20 mm | 16 mm | 17 mm | 13 mm | 11 mm | – | 15 mm | 16 mm | 13 mm | 13 mm
CN1C[C@@H](c2ccccc2)[C@@]2(CCc3c([nH]c4ccccc34)C2=O)[C@]12C(=O)c1cccc3cccc2c13 | 21 mm | 14 mm | 14 mm | 13 mm | 28 mm | 32 mm | 26 mm | 20 mm | 22 mm | 19 mm | 14 mm | 11 mm | 21 mm | 18 mm | – | 11 mm
CN1C[C@@H](c2ccc(Br)cc2)[C@@]2(CCc3c([nH]c4ccccc34)C2=O)[C@]12C(=O)c1cccc3cccc2c13 | 22 mm | 16 mm | 11 mm | 15 mm | 30 mm | 22 mm | 22 mm | 21 mm | 18 mm | 14 mm | 14 mm | 9 mm | 18 mm | 20 mm | 12 mm | 13 mm
COc1ccc([C@@H]2CN(C)[C@@]3(C(=O)c4cccc5cccc3c45)[C@]23CCc2c([nH]c4ccccc24)C3=O)cc1 | 17 mm | 12 mm | 9 mm | 16 mm | 26 mm | 22 mm | 30 mm | 18 mm | 20 mm | 16 mm | 15 mm | 13 mm | 21 mm | 13 mm | 9 mm | 14 mm
